Series [1] concerns the target T1, Prostaglandin E2 receptor EP1 subtype (Homo sapiens) (UniProt P34995).
T1 sequence (whole entry): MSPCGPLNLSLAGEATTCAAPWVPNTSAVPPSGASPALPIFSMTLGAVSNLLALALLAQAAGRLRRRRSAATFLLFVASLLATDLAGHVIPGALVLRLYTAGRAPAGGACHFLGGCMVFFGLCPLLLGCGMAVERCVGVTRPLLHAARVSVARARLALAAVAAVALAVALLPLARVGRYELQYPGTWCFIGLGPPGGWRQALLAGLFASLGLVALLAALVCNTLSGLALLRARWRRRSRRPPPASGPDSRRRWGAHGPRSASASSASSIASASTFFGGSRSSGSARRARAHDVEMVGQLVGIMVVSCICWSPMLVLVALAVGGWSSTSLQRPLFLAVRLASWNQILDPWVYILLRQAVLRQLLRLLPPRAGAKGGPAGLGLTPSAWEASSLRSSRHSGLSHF
The series can be described thus: Inhibitory activity against Prostaglandin E receptor in functional cell based assay. The method in brief: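 HEK293 cells stably expressing human EP1, grown with hygromycin B and G418 at 37 °C and 6% CO2, seeded one day before, then loaded with FLIPR no-wash dye for 1 h at 37 °C in HBSS/20 mM HEPES pH 7.4. FLIPR fluorescence read after a 10 min antagonist preincubation and 5 min PGE2. PGE2 curves (0.001–30 µM) run alone and at three fixed antagonist concentrations; Kb reported.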

Series [2] is described as follows: Half life of compound in rat. In kind it is ADME. The conditions noted are these: in vivo.
In series [3] the target is T2, Prostaglandin E2 receptor EP1 subtype (Homo sapiens, UniProt P34995).
T2 sequence (P34995 whole entry): T1 sequence (whole entry)
The series can be described thus: Binding affinity against Prostaglandin E receptor was determined in human.

The target in the next series is T3, Thromboxane A2 receptor (Homo sapiens, UniProt P21731).
T3 sequence (P21731 whole entry): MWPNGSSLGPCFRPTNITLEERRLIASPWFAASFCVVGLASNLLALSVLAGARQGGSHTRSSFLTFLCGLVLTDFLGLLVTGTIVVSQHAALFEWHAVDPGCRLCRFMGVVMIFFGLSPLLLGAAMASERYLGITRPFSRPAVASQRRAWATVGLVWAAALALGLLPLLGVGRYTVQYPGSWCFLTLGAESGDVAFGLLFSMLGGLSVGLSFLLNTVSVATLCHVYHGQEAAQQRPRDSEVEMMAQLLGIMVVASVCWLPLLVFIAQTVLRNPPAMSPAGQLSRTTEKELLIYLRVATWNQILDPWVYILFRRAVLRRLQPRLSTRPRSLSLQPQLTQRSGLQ
As to the kind of experiment: Binding affinity against human Prostanoid TP receptor.

Series [4] deals with T2, Prostaglandin E2 receptor EP1 subtype. As to the kind of experiment: Binding affinity against Prostaglandin E receptor in presence of 2% human serum albumin.
In series [5] the target is T4, Prostaglandin E2 receptor EP1 subtype (Rattus norvegicus, UniProt P70597).
T4 sequence (P70597 whole entry): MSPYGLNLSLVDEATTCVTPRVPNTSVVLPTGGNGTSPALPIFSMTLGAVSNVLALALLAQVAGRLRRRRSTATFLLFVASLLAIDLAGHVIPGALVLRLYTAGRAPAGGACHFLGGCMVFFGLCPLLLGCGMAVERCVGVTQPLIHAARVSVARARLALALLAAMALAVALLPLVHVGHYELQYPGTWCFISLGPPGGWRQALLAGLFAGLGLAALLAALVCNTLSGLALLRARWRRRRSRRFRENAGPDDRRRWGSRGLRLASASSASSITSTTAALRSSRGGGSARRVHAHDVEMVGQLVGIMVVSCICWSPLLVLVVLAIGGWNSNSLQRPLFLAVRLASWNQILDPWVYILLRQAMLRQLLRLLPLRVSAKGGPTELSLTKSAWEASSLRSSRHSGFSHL
The series can be described thus: Binding affinity towards Prostaglandin E receptor was determined in rat.

Series [6] can be described thus: Bioavailability of compound in rat. In kind it is ADME, organism-based. The following applies: in vivo.
A short description of series [7]: Maximum plasma concentration of compound in rat at 4 h. In kind it is ADME, organism-based.

A value given as a limit tells only on which side of the number the result lay.

In series [1], `CC(NC(=O)c1cccc(-c2sccc2-c2cc(Cl)ccc2OCc2ccccc2)c1)c1cccnc1` (stereo not given) came in with a Kb of 97 nM. The same compound had a half-life in series [2] of less than 1 h. The inhibitory constant (Ki) was determined as 9 nM in series [3], 1200 nM at Thromboxane A2 receptor and 17 nM in series [4].
In series [1], `NS(=O)(=O)c1cccc(-c2ccsc2-c2cc(Cl)ccc2OCc2ccccc2)c1` gave a Kb of 100 nM. The compound further had a half-life in series [2] of 2 h. For the same compound, the Ki in series [3] was 8 nM; on Thromboxane A2 receptor it was 390 nM; in series [4] it was 18 nM.
Compound `OC(O)(c1cncc(-c2sccc2-c2cc(Cl)ccc2OCc2ccccc2)c1)C(F)(F)F` returned a Kb in series [1] of 70 nM. The same compound showed a half-life in series [2] of 2 h. Further, the Ki amounted to 4 nM in series [3], 220 nM at Thromboxane A2 receptor and 5 nM in series [4].
With `O=C(Cc1ccccc1)Nc1cccc(-c2sccc2-c2cc(Cl)ccc2OCc2ccccc2)c1`, the half-life in series [2] was less than 1 h. The Ki is 4 nM in series [3], greater than 21000 nM on Thromboxane A2 receptor and 5 nM in series [4].
In series [1], `O=C(O)c1cncc(-c2sccc2-c2cc(Cl)ccc2OCc2ccccc2)c1` returned a Kb of 4 nM. Also, in series [2], the half-life is less than 0.5 h. For the same compound, the Ki in series [3] came to 3 nM; at Thromboxane A2 receptor it was 230 nM; in series [4], 90 nM.
Take `O=C(O)c1cccc(-c2sccc2-c2cc(Cl)ccc2OCc2ccccc2)n1`: the Kb in series [1] turned out to be 1 nM. Moreover, the Ki in series [5] came to 12 nM; in series [3] it was 6 nM; on Thromboxane A2 receptor it was 140 nM; in series [4] it was 280 nM. Also, the bioavailability in series [6] is 73%. The compound also had a half-life in series [2] of 4 h. For the same compound, the Cmax in series [7] came out at 20 µM.
In series [1], `O=C(O)Cc1cccc(-c2sccc2-c2cc(Cl)ccc2OCc2ccccc2)c1` registered a Kb of 66 nM. This compound also had a half-life in series [2] of 3 h. Besides, the Ki in series [3] came to 15 nM; on Thromboxane A2 receptor, 150 nM; in series [4], 220 nM.
For the compound `N#CC(O)c1cncc(-c2sccc2-c2cc(Cl)ccc2OCc2ccccc2)c1` (stereo not given), the Ki in series [3] was determined as 23 nM; at Thromboxane A2 receptor, 360 nM; in series [4], 160 nM.
For the compound `OC(c1cncc(-c2sccc2-c2cc(Cl)ccc2OCc2ccccc2)c1)(C(F)(F)F)C(F)(F)F`, the figures for the Ki (in series [3]; on Thromboxane A2 receptor) were 260 nM and 200 nM, respectively.
Turning to `O=S(=O)(Cc1ccccc1)Nc1cccc(-c2sccc2-c2cc(Cl)ccc2OCc2ccccc2)c1`, the half-life in series [2] is less than 1 h. The Ki was 52 nM in series [3], greater than 21000 nM at Thromboxane A2 receptor and 72 nM in series [4].
As to `OC(c1cncc(-c2sccc2-c2cc(Cl)ccc2OCc2ccccc2)c1)C(F)(F)F` (stereo not given), the half-life in series [2] was 1 h. Further, the results for the inhibition constant (Ki) (in series [3]; at Thromboxane A2 receptor; in series [4]) were 3 nM, 120 nM and 6 nM, respectively.
The compound `O=C(O)c1cccc(-c2sccc2-c2cc(Cl)ccc2OCc2ccccc2)c1` came in with a Kb in series [1] of 7 nM. In series [2], this compound came in with a half-life of less than 0.5 h. For the same compound, the Ki in series [3] stood at 4 nM; at Thromboxane A2 receptor, 100 nM; in series [4] it was 70 nM.

The half-life is the time needed for the level to fall by half in the phase considered. Read a low half-life as fast loss. The term Ki denotes the dissociation constant of the complex between target and ligand, obtained from inhibition or displacement. For orientation: bioavailability means dose-corrected exposure relative to a reference, in per cent. A low value points to poor availability. Broadly, the Cmax is the maximum level reached in the sampled fluid or tissue.
